One series concerns Nucleic Acid. Briefly: Induction of photo-induced supercoiled Escherichia coli pBR322 DNA at drug:DNA ratio of 1:3 by agarose gel electrophoresis in presence of glutathione. The series is classed as nucleic-acid assay. The method, boiled down: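 Supercoiled pBR322 (100 ng) in 10 mM phosphate buffer pH 7.2 irradiated with UV-A (3.75 J/cm²) at [DNA]/[drug] 1/3, with additives, under nitrogen or in deuterated buffer as stated. Aliquots then incubated at 37 °C with Fpg or Endo III. Run on 1% agarose in TAE, 80 V for 2 h, stained with ethidium bromide; Form I/II fractions from band densitometry.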

Series [1] in a line: Drug uptake in mitochondria of human NCTC-2544 cells at 10 uM after 2 hrs by fluorescence microphotography. The series is classed as ADME. Particulars: nctc-2544, 2 h. The essentials: (§1)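 NCTC-2544 cells attached in Petri dishes, given compound at 10 μM for 2 h, washed with HBSS. Then 30 min with Rhodamine 123 (mitochondria), LysoTracker RED, CellMask Orange (plasma membrane) or ER-Tracker. Blue compound fluorescence overlaid on probe images by video-confocal microscopy.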

A short description of series [2]: Phototoxicity in 2.5 J/cm'2 UV-A irradiated human NCTC-2544 cells after 72 hrs by MTT assay. The conditions noted are these: NCTC-2544, light or radiation study. Type of series: functional, cell-based. The method, boiled down:
(§2)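 HL-60 and Jurkat (8×10³/well, RPMI-1640) and MCF-7, LoVo, NCTC-2544 (5×10³/well; DMEM or Ham's F12) preincubated 18 h at 37 °C, 5% CO₂. Compound in DMSO diluted in HBSS pH 7.2, 30 min at 37 °C, then UV-A at 2.5 or 3.75 J/cm². Medium replaced, 72 h incubation, MTT read-out. IC50 as mean ± SEM of three experiments.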

Series [3] relates to Jurkat. Nature of the series: Induction of lipid peroxidation in 3.75 J/cm'2 UV-A irradiated human Jurkat cells assessed as increase in TBARS formation after 24 hrs by thiobarbituric acid assay. Type of series: functional, cell-based. The essentials:
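Lipid peroxidation measured as MDA–thiobarbituric acid adducts, with BHT added to samples; calibrated to a 1,1,3,3-tetraethoxypropane standard curve; protein by Peterson method.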

For a further series, the system named is LoVo. Briefly: Phototoxicity in 3.75 J/cm'2 UV-A irradiated human LoVo cells after 72 hrs by MTT assay. Type of series: functional, cell-based. Particulars: light or radiation study. The method, boiled down: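 Seeded at 5 × 10³ cells/well with 10% FBS: MCF-7 and NCTC-2544 in DMEM, LoVo in Ham's F12. Pre-incubated 18 h at 37 °C, 5% CO2. Compound (DMSO stock diluted in HBSS pH 7.2) was applied for 30 min at 37 °C, then UV-A irradiation (mainly 365 nm, 4.0 mW/cm²). Medium was restored for 72 h before MTT. IC50 is the mean ± SEM of three experiences.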

Series [4] in a line: Drug uptake in lysosome of human NCTC-2544 cells at 10 uM after 2 hrs by fluorescence microphotography. Particulars: nctc-2544, 2 h. Type of series: ADME, cell-based. The method, boiled down: as §1
The subject of series [5] is Jurkat. Briefly: Induction of apoptosis in 3.75 J/cm'2 UV-A irradiated human Jurkat cells assessed as necrotic cells at 5 uM after 24 hrs by Annexin-V-FITC and propidium iodide based flow cytometry (reference value: 4.2 %). The series is classed as functional.
In series [6] the test system is MCF7. Nature of the series: Phototoxicity in 2.5 J/cm'2 UV-A irradiated human MCF7 cells assessed as cell viability after 72 hrs by MTT assay in presence of radical scavenger GSH. Type of series: functional, cell-based. The method, boiled down: (§3)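 MCF-7 cells given compound plus scavenger in HBSS, 30 min at 37 °C, then UV-A (2.5 J/cm², 365 nm lamp). Medium replaced; viability by MTT after 72 h. Means ± SEM of at least three independent experiments.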

Series [7] deals with MCF7. Nature of the series: Phototoxicity in 2.5 J/cm'2 UV-A irradiated human MCF7 cells assessed as cell viability after 72 hrs by MTT assay in presence of radical scavenger mannitol. Type of series: functional, cell-based. The method, boiled down:
as §3

In series [8] the test system is MCF7. Nature of the series: Phototoxicity in 2.5 J/cm'2 UV-A irradiated human MCF7 cells after 72 hrs by MTT assay. The series is classed as functional, cell-based. Particulars: MCF7, light or radiation study. The method, boiled down:
as §2

Series [9] can be described thus: Drug uptake in endoplasmic reticulum of human NCTC-2544 cells at 10 uM after 2 hrs by fluorescence microphotography. The series is classed as ADME, cell-based. Particulars: nctc-2544, 2 h. The method, boiled down: as §1

The source made the active and inactive calls. The calls are words filed in the database; no cut-off is given here.

Take `CCOC(=O)c1c2c(c(C)n1C)-c1c(cc(S(=O)(=O)c3ccccc3)c(=O)n1C)CC2`: the outcome in the series on Nucleic Acid, in the series with MCF7 [6] and in the series with MCF7 [7] was inactive. Moreover, the Drug uptake result in [1], in series [4] and in [9] was “Active” each time. Besides, the IC50 in [2] is 2400 nM; in the series with LoVo, 400 nM; with MCF7 [8], 1700 nM. Further, the Activity entry was “Dose-dependent effect” with Jurkat [3] and 4.5% in the series on Jurkat [5].

The values above are taken from ChEMBL document CHEMBL2176901, “Pyrrolo[3,4-h]quinolinones a new class of photochemotherapeutic agents” (Bioorg Med Chem, 2011).
